One block for each compound: values may come before it.
How the values were obtained:
Population PK model = assay type: in vivo, human
Summary of the method: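 The prior model was built from 534 plasma concentrations in 43 T2DM patients sampled serially after oral dosing. It was a 2-compartment model with first-order absorption (ADVAN4/TRANS4), log-normal interindividual variability and proportional residual error, fitted by FOCE with interaction. It served via $PRIOR to fit trough concentrations from four later studies. Covariates on CL/F were tested stepwise. Plasma drug was measured by LC–MS/MS (LLOQ 1 ng/mL).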

[1] = test system: Japanese healthy subjects and patients with T2DM; test: Phase I and clinical pharmacology studies; assay type: in vivo, human
Summary of the method: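 Oral dosing in three studies. Healthy subjects received single fasted doses of 1–300 mg, or 20–100 mg daily after a standardized meal. T2DM patients received 50 or 100 mg daily for 14 days. A single 50 mg dose was given to T2DM patients grouped by eGFR. Urine was collected for 24 h predose and in postdose intervals, and UGE24h was calculated. Pooled data from 137 subjects were plotted against FPG and AUC24h.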

[2] = test system: Japanese patients with T2DM; details: once daily 50 mg for 16 weeks; cited from earlier work
[3] = test system: T2DM patients with moderate renal impairment; details: cited from earlier work
[4] = cited from earlier work
[5] = test system: Japanese healthy subjects and patients with T2DM; details: phase I and clinical pharmacology studies; cited from earlier work
T2DM patients [6] = details: once daily 12.5, 25, 50 and 100 mg, 12 weeks; cited from earlier work
[7] = test system: Japanese healthy subjects and patients with T2DM; test: PK/PD maximum effect; assay type: in vivo, human
Summary of the method: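 Emax model fitted in NONMEM (FOCE with interaction) to pooled healthy-subject and T2DM data from three studies. AUC24h came from noncompartmental analysis, and UGE24h was taken over matching intervals. Emax was modelled as dependent on FAC (FPG × GFR) up to a threshold of 18 000 and constant above it. There was no interindividual variability, and residual error was additive plus proportional. Covariates were added stepwise (P < .05) and removed backward (P < .001), and the model was bootstrapped.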

[8] = test system: Japanese patients with T2DM; test: Simulation of steady-state ΔUGE24h by the final PK/PD model; parameters: species or system human; details: 50 mg once daily
Summary of the method: (§1)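 Steady state was simulated for 887 Japanese T2DM patients at 12.5, 25, 50 and 100 mg once daily. AUC24h came from individual post-hoc CL/F of the final PopPK model, and ΔUGE24h came from the final PK/PD model. The 50 mg regimen was also summarized by eGFR class (≥90, 60 to <90, 30 to <60 mL/min/1.73 m2). Results are given as median and 2.5th–97.5th percentiles.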

[9] = cited from earlier work; remark: listed apart in the source
[10] = Simulation of steady-state AUC24h using post-hoc CL/F from the final PopPK model; parameters: species or system human
Summary of the method: as §1

[11] = cited from earlier work; remark: listed apart in the source
T2DM patients [12] = details: T2DM patients with mean FPG 8–9 mmol/L (144–162 mg/dL); cited from earlier work

- Interindividual variability of CL/F (Population PK model; base model, before covariates): 26.8%
- Interindividual variability ω^2: CL (Population PK model; final PopPK model): 0.0533
- Vd/F (Population PK model; human, plasma, oral): 39.4 L
- first order absorption rate constant Ka (Population PK model; population mean, T2DM patients): 6.38 h⁻¹
- oral clearance CL/F (Population PK model; population mean, T2DM patients): 9.47 L/h
- higher exposure in moderate renal impairment patients with T2DM ([10]; descriptive comparison of assessed AUC and simulation by final PopPK model): about 20%
- change in exposure caused by covariates other than GFR (BSA, TPRO, TBIL) ([10]; final PopPK model): ≤ 10%
- increase in AUC24h, moderate renal impairment compared to normal renal function ([10]; simulation, 50 mg once daily, T2DM patients): 1.17 fold
Structure (SMILES): OC[C@H]1O[C@@H](c2ccc(F)c(Cc3cc4ccccc4s3)c2)[C@H](O)[C@@H](O)[C@@H]1O [ipragliflozin]
- effects on UGE at low doses ([1]; 1 and 3 mg single dose, healthy subjects, Study A): no significant effects
- UGE after single and multiple doses ([1]; healthy subjects and T2DM patients, exploratory assessment): dose‐dependent increase
- decreasing FPG and HbA1c levels versus placebo [2]: superior to a placebo
- tolerability [2]: well tolerated
- antidiabetic effect [3]: weaker antidiabetic effect
- oral bioavailability [4]: > 90%
- exposure versus dose [5]: increase dose‐dependently
- tolerability [5]: consistently well tolerated
- urinary glucose excretion (UGE) versus dose [5]: increase dose‐dependently
- fasting plasma glucose (FPG) and HbA1c levels (T2DM patients [6]): dose‐dependent decreases
- glucose excretion effect versus dose ([7]; above 50 mg daily dose, suggested by PK/PD model): almost reaches the maximum level
- Emax of ΔUGE24h: FAC > 18 000 ([7]; population mean, constant above FAC threshold): 107 g/24 h
- Emax of ΔUGE24h: FAC ≤ 18 000 ([7]; population mean, reference FPG 100 mg/dL and GFR 90 mL/min): 72.3 g/24 h
- change in ΔUGE24h, moderate renal impairment compared to normal renal function [8]: 0.76 fold
- protein binding ex vivo [9]: ~ 96%
- urinary excretion ratio of unchanged ipragliflozin [11]: approximately 1%

Structure (SMILES): OC[C@H]1O[C@@H](c2ccc(Cl)c(Cc3ccc(O[C@H]4CCOC4)cc3)c2)[C@H](O)[C@@H](O)[C@@H]1O [empagliflozin]
- Emax (T2DM patients [12]): 120 g/24 h

Reference: article PMC6624389 (British Journal of Clinical Pharmacology, 2019)
